# Results: ChEMBL document CHEMBL3407336, “Discovery of 1H-pyrazol-3(2H)-ones as potent and selective inhibitors of protein kinase R-like endoplasmic reticulum kinase (PERK)” (J Med Chem, 2015)
# Tests used:
# [1] = Mean residence time in Sprague-Dawley rat at 1 mg/kg, iv; assay type: ADME, organism-based; set-up: dose 1 mg/kg, route intravenous; conditions: in vivo
# Method in brief: (§1)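 PK in male Sprague-Dawley rats or male CD-1 mice. For iv, 1 mg/kg was given as a DMSO solution. For po, compound was given as a solution in the vehicle and at the dose named in each line, with MsOH-acidified vehicles at pH 2.0.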
# [2] = AUC in Sprague-Dawley rat at 2.5 mg/kg, po compound dosed in 1% Pluronic F68/1% HPMC/15% Captisol/83% H2O with MsOH at pH 2; assay type: ADME, organism-based; set-up: dose 2.5 mg/kg, route oral; conditions: plasma; method in brief: as §1
# [3] = AUC in CD1 mouse at 2.5 mg/kg, po compound dosed in 1% Pluronic F68/1% HPMC/15% Captisol/83% H2O with MsOH at pH 2; assay type: ADME, organism-based; set-up: dose 2.5 mg/kg, route oral; conditions: plasma; method in brief: as §1
# [4] = Volume of distribution at steady state in Sprague-Dawley rat at 1 mg/kg, iv; assay type: ADME, organism-based; set-up: dose 1 mg/kg, route intravenous; conditions: in vivo, read-out: Vdss; method in brief: as §1
# [5] = Oral bioavailability in Sprague-Dawley rat at 2.5 mg/kg compound dosed in 1% Pluronic F68/1% HPMC/15% Captisol/83% H2O with MsOH at pH 2; assay type: ADME, organism-based; conditions: in vivo; method in brief: as §1
# [6] = Oral bioavailability in CD1 mouse at 2.5 mg/kg compound dosed in 1% Pluronic F68/1% HPMC/15% Captisol/83% H2O with MsOH at pH 2; assay type: ADME, organism-based; conditions: in vivo; method in brief: as §1
# [7] = Clearance in Sprague-Dawley rat at 1 mg/kg, iv; assay type: ADME, organism-based; set-up: dose 1 mg/kg, route intravenous; conditions: in vivo; method in brief: as §1
# [8] = tested on: Mus musculus; test: Volume of distribution at steady state in CD1 mouse at 1 mg/kg, iv; assay type: ADME, organism-based; set-up: dose 1 mg/kg, route intravenous; conditions: in vivo; method in brief: as §1
# [9] = tested on: Mus musculus; test: Mean residence time in CD1 mouse at 1 mg/kg, iv; assay type: ADME, organism-based; set-up: dose 1 mg/kg, route intravenous; conditions: in vivo; method in brief: as §1
# [10] = AUC in Sprague-Dawley rat at 2 mg/kg, po compound dosed in 1% Tween 80/99% OraPlus; assay type: ADME, organism-based; set-up: dose 2 mg/kg, route oral; conditions: plasma; method in brief: as §1
# [11] = Oral bioavailability in Sprague-Dawley rat at 2 mg/kg compound dosed in 1% Tween 80/99% OraPlus; assay type: ADME, organism-based; conditions: in vivo; method in brief: as §1
# [12] = AUC in Sprague-Dawley rat at 2.5 mg/kg, po compound dosed in 1% Tween 80/2% HPMC/97% H2O with MsOH at pH 2; assay type: ADME, organism-based; set-up: dose 2.5 mg/kg, route oral; conditions: plasma; method in brief: as §1
# [13] = Oral bioavailability in Sprague-Dawley rat at 2.5 mg/kg compound dosed in 1% Tween 80/2% HPMC/97% H2O with MsOH at pH 2; assay type: ADME, organism-based; conditions: in vivo; method in brief: as §1
# [14] = Intrinsic clearance in rat microsomes; assay type: ADME, Microsome
Compound,MRT [1] [h],AUC [2] [µM·h],Vd [4] [L/kg],bioavailability [5] [%],clearance [7] [mL/min/kg],other results
Cc1ccc(C(=O)c2c(-c3ccccc3)n(C)n(-c3ccccc3)c2=O)c(N)c1-c1ccc2nc(C(F)F)sc2c1,5.3,3.4,5,76,15.7,–
CNc1ncc2c(F)c(-c3c(C)ccc(C(=O)c4c(-c5ccccc5)n(C)n(-c5ccccc5)c4=O)c3N)ccc2n1,3.9,3.8,2.2,48,9.5,–
CNc1ncc2c(Cl)c(-c3c(C)ccc(C(=O)c4c(-c5ccccc5)n(C)n(-c5ccccc5)c4=O)c3N)ccc2n1,5.5,3.7,2.7,49,8.33,–
Cc1ccc(C(=O)c2c(-c3ccccc3)n(C)n(-c3ccccc3)c2=O)c(N)c1-c1ccc2nc(C(F)(F)F)sc2c1,10.8,3.2,8.1,83,12.5,–
CNc1nc2ccc(-c3c(C)ccc(C(=O)c4c(-c5ccccc5)n(C)n(-c5ccccc5)c4=O)c3N)cc2s1,3.1,2.5,2,35,10.7,–
CNc1ncc2cc(-c3cc(C(=O)c4c(-c5ccccc5)n(C)n(-c5ccccc5)c4=O)ccc3Cl)ccc2n1,–,–,–,–,–,microsomal CLint [14]: 167 µL/min/mg
CNc1ncc2cc(-c3cc(C(=O)c4c(-c5ccccc5)n(C)n(-c5ccccc5)c4=O)ccc3C)ccc2n1,–,–,–,–,–,microsomal CLint [14]: 497 µL/min/mg
Cc1ccc(C(=O)c2c(-c3ccccc3)n(C)n(-c3ccccc3)c2=O)c(N)c1-c1ccc2nc(N)sc2c1,2.2,1,6.5,67,50,–
CNc1ncc2cc(-c3c(C)ccc(C(=O)c4c(-c5ccccc5)n(C)n(-c5ccccc5)c4=O)c3N)ccc2n1,–,–,–,–,–,microsomal CLint [14]: 29 µL/min/mg

# Continued, in another order:
MRT [1] [h],AUC [2] [µM·h],Vd [4] [L/kg],bioavailability [5] [%],clearance [7] [mL/min/kg],Compound,other results
2.3,1.4,3.6,55,26.7,Cc1ccc2cc(-c3c(C)ccc(C(=O)c4c(-c5ccccc5)n(C)n(-c5ccccc5)c4=O)c3N)ccc2n1,AUC [3]: 8.8 µM·h; bioavailability [6]: 46%; Vdss [8]: 1.2 L/kg; MRT [9]: 5 h
11.9,23.6,1.2,98,1.67,Cc1nc(N)c2c(-c3ccc4c(c3)CCN4C(=O)Cc3cc(F)cc(C(F)(F)F)c3)cn(C)c2n1,–
10.4,–,0.73,–,1.17,COc1cc2nccc(Oc3ccc(NC(=O)c4c(-c5ccccc5)n(C)n(-c5ccccc5)c4=O)nc3)c2cc1OC,AUC [10]: 20.2 µM·h; bioavailability [11]: 50%
1.4,1.2,2.6,69,36.7,Cc1ncc2cc(-c3c(C)ccc(C(=O)c4c(-c5ccccc5)n(C)n(-c5ccccc5)c4=O)c3N)ccc2n1,–
0.5,–,0.56,–,16.7,CNc1ncc2cc(-c3cc(C(=O)c4c(-c5ccccc5)n(C)n(-c5ccccc5)c4=O)ccc3N)ccc2n1,AUC [12]: 0.8 µM·h; bioavailability [13]: 18%
2.2,0.1,3.1,3,23.3,Cc1nc2ccc(-c3c(C)ccc(C(=O)c4c(-c5ccccc5)n(C)n(-c5ccccc5)c4=O)c3N)cc2s1,–
